Measured values from ChEMBL document CHEMBL5252671, “Design, synthesis and evaluation of the anti-breast cancer activity of 1,3-oxazolo[4,5-d]pyrimidine and 1,3-oxazolo[5,4-d]pyrimidine derivatives” (2023).

How the values were obtained:
Assay type in all cases: functional
[1] = test system: Hs-578T; assay: Antiproliferative activity against human Hs-578T cells assessed as inhibition of cell growth at 1 X 10^-5 M measured for 48 hrs by sulforhodamine B assay relative to control; conditions: dose 1 10^-5M
In short: (§1)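 NCI one-dose screen. Cells were seeded at 5000-40000/well in RPMI 1640 with 5% FBS and 2 mM L-glutamine and preincubated 24 h at 37 °C in 5% CO2. Compound was added at 10⁻⁵ M for 48 h. Cells were then fixed with 10% TCA, stained with sulforhodamine B, washed with 1% acetic acid, solubilized in 10 mM Tris and read as OD at 510 nm.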

[2] = test system: T47D; assay: Antiproliferative activity against human T47D cells assessed as inhibition of cell growth at 1 X 10^-5 M measured for 48 hrs by sulforhodamine B assay relative to control; conditions: dose 1 10^-5M; in short: as §1
[3] = test system: BT-549; assay: Antiproliferative activity against human BT-549 cells assessed as inhibition of cell growth at 1 X 10^-5 M measured for 48 hrs by sulforhodamine B assay relative to control; conditions: BT-549, 48 h, dose 1 10^-5M; in short: as §1
[4] = test system: MDA-MB-231; assay: Anticancer activity against human MDA-MB-231 cells measured at 48 hrs
In short: (§2)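 NCI DTP five-dose screen on the breast subpanel: compound at 0.01, 0.1, 1, 10 and 100 μM for 48 h. Cell density read by sulforhodamine B (protein content). GI50, TGI and LC50 were derived from the T, T0 and C optical densities using the NCI formulas.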

[5] = test system: MDA-MB-468; assay: Antiproliferative activity against human MDA-MB-468 cells assessed as inhibition of cell growth at 1 X 10^-5 M measured for 48 hrs by sulforhodamine B assay relative to control; conditions: MDA-MB-468, 48 h, dose 1 10^-5M; in short: as §1
[6] = test system: MCF7; assay: Antiproliferative activity against human MCF7 cells assessed as inhibition of cell growth at 1 X 10^-5 M measured for 48 hrs by sulforhodamine B assay relative to control; conditions: MCF7, 48 h, dose 1 10^-5M; in short: as §1
[7] = test system: MDA-MB-468; assay: Anticancer activity against human MDA-MB-468 cells measured at 48 hrs; in short: as §2
[8] = test system: MDA-MB-231; assay: Antiproliferative activity against human MDA-MB-231 cells assessed as inhibition of cell growth at 1 X 10^-5 M measured for 48 hrs by sulforhodamine B assay relative to control; conditions: MDA-MB-231, 48 h, dose 1 10^-5M; in short: as §1
[9] = test system: MCF7; assay: Anticancer activity against human MCF7 cells measured at 48 hrs; in short: as §2
[10] = test system: T47D; assay: Anticancer activity against human T47D cells measured at 48 hrs; conditions: for CC50: read-out: LC50 (the source's name); in short: as §2
[11] = test system: BT-549; assay: Anticancer activity against human BT-549 cells measured at 48 hrs; in short: as §2
[12] = test system: Hs-578T; assay: Anticancer activity against human Hs-578T cells measured at 48 hrs; in short: as §2

Row | Compound | inhibition at 10 µM [1] | inhibition at 10 µM [2] | inhibition at 10 µM [3] | GI50 [4] | LC50 (concentration killing 50% of starting cells) [4] | TGI [4] | inhibition at 10 µM [5] | inhibition at 10 µM [6] | GI50 [7] | TGI [7] | inhibition at 10 µM [8] | GI50 [9] | LC50 (concentration giving 50% net cell kill) [9] | TGI [9] | GI50 [10] | TGI [10] | GI50 [11] | LC50 (concentration giving 50% net cell kill) [11] | TGI [11] | GI50 [12] | further results
1 | Cc1ccc(-c2nc(N3CCCNCC3)c3oc(-c4ccc(C)cc4)nc3n2)cc1 | 0% | 146% | 10% | 1.69 µM | 5.73 µM | 3.11 µM | 95% | 165% | 1.96 µM | 4.39 µM | 179% | 1.85 µM | 8.14 µM | 3.88 µM | 1.94 µM | 4.17 µM | 16.3 µM | 75.2 µM | 35 µM | 12.6 µM | CC50 [10]: 8.96 µM; LC50 (50% lethal concentration) [12]: 80.9 µM; TGI [12]: 31.9 µM
2 | Cc1ccc(-c2nc3nc(-c4ccc(F)cc4)nc(N4CCCNCC4)c3o2)cc1 | 176% | 164% | 177% | 1.63 µM | 5.91 µM | 3.11 µM | 176% | 172% | 1.58 µM | 3.18 µM | 185% | 1.23 µM | 7.14 µM | 2.96 µM | 1.85 µM | 3.94 µM | 1.66 µM | 6.85 µM | 3.37 µM | 1.78 µM | LC50 (concentration giving 50% net cell kill) [7]: 6.41 µM; LC50 (50% lethal concentration) [12]: 7.63 µM; TGI [12]: 3.69 µM
3 | Cc1ccc(-c2nc3nc(-c4ccccc4)nc(N4CCCNCC4)c3o2)cc1 | 118% | 145% | 72% | 1.81 µM | 6.1 µM | 3.32 µM | 168% | 178% | 1.59 µM | 3.35 µM | 187% | 1.48 µM | 8.29 µM | 3.5 µM | 1.72 µM | 3.5 µM | 1.63 µM | 6.25 µM | 3.19 µM | 1.83 µM | LC50 (concentration giving 50% net cell kill) [7]: 7.04 µM; CC50 [10]: 7.1 µM; LC50 (50% lethal concentration) [12]: 8.85 µM; TGI [12]: 4.02 µM
4 | c1ccc(-c2nc(N3CCCNCC3)c3oc(-c4ccccc4)nc3n2)cc1 | 131% | 123% | 126% | 1.56 µM | 5.65 µM | 2.97 µM | 171% | 132% | 1.48 µM | 2.87 µM | 180% | 1.41 µM | 5.69 µM | 2.83 µM | 1.69 µM | 3.48 µM | 1.73 µM | 5.86 µM | 3.18 µM | 1.86 µM | LC50 (concentration giving 50% net cell kill) [7]: 5.54 µM; CC50 [10]: 7.15 µM; LC50 (50% lethal concentration) [12]: 9.16 µM; TGI [12]: 4.13 µM
